Our source for the MIC and MBC values is ChEMBL document CHEMBL4837210 (Eur J Med Chem, 2021).

Assay [1] has as its system Bacillus subtilis. Put plainly: Antibacterial activity against penicillin-susceptible Bacillus subtilis ATCC 9372 assessed as bacterial growth inhibition incubated for 24 hrs by CLSI protocol based broth microdilution method. The format is functional.
In the next assay the test system is Bacillus pumilus. Put plainly: Antibacterial activity against penicillin-susceptible Bacillus pumilus CMCC 63202 assessed as bacterial growth inhibition by broth dilution method. It counts as functional. Particulars: time 24 hrs. The procedure, abridged: (§1)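 Broth microdilution in Mueller Hinton broth. A 0.5 McFarland suspension was diluted tenfold, giving an inoculum of 1.5 × 10⁷ cfu/mL. This was added to 2-fold serial compound dilutions from […]. Plates were incubated aerobically at 37 °C for 24 h. MIC was the lowest concentration with no visible turbidity.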

Assay [2] concerns Staphylococcus aureus. The assay is described as follows: Antibacterial activity against erythromycin-susceptible Staphylococcus aureus ATCC 25923 assessed as bacterial growth inhibition incubated for 24 hrs by CLSI protocol based broth microdilution method. It counts as functional.
In assay [3] the test system is Streptococcus pyogenes. Put plainly: Antibacterial activity against erythromycin-susceptible Streptococcus pyogenes clinical isolate 1 assessed as bacterial growth inhibition incubated for 24 hrs by CLSI protocol based broth microdilution method. It counts as functional.
Assay [4] deals with Enterococcus faecalis. The assay is described as follows: Antibacterial activity against vancomycin-susceptible Enterococcus faecalis ATCC 29212 assessed as bacterial growth inhibition incubated for 24 hrs by CLSI protocol based broth microdilution method. It counts as functional.
The next assay deals with Pseudomonas aeruginosa. The assay is described as follows: Antibacterial activity against penicillin-susceptible Pseudomonas aeruginosa ATCC27853 assessed as bacterial growth inhibition incubated for 24 hrs by CLSI protocol based broth microdilution method. It counts as functional.
For another assay, the system named is Escherichia coli. Put plainly: Antibacterial activity against penicillin-susceptible Escherichia coli ATCC 25922 assessed as inhibition of bacterial growth measured by broth microdilution method. It counts as functional. The settings on record: time 24 hrs. The procedure, abridged: as §1
Assay [5] has as its system Staphylococcus aureus. Put plainly: Antibacterial activity against methicillin-resistant Staphylococcus aureus ATCC 43300 assessed as inhibition of bacterial growth by broth microdilution method. Particulars: time 24 hrs. The format is functional. The procedure, abridged:
(§2)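 Broth microdilution MIC. A 0.5 McFarland suspension was diluted 10-fold and added at 1.5 × 10⁷ cfu/mL to 2-fold dilutions (0.125–64) in Mueller Hinton broth. Incubated aerobically 24 h at 37 °C. MIC was the lowest concentration with no visible turbidity.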

Assay [6] deals with Staphylococcus aureus. The assay is described as follows: Antibacterial activity against penicillin-resistant Staphylococcus aureus assessed as inhibition of bacterial growth measured by broth microdilution method. The format is functional. Particulars: time 24 hrs. The procedure, abridged:
as §2

The subject of assay [7] is Staphylococcus aureus. Put plainly: Antibacterial activity against Staphylococcus aureus assessed as inhibition of bacterial growth measured by broth microdilution method. It counts as functional. The settings on record: time 24 hrs. The method, boiled down:
as §1

Assay [8] has as its system Staphylococcus epidermidis. The assay is described as follows: Antibacterial activity against penicillin-resistant Staphylococcus epidermidis assessed as inhibition of bacterial growth measured by broth microdilution method. It counts as functional. Particulars: time 24 hrs.
The subject of assay [9] is Streptococcus pyogenes. The assay is described as follows: Antibacterial activity against erythromycin-resistant Streptococcus pyogenes 2 assessed as bacterial growth inhibition incubated for 24 hrs by CLSI protocol based broth microdilution method. The format is functional.
In assay [10] the test system is Enterococcus faecalis. Put plainly: Antibacterial activity against vancomycin-resistant Enterococcus faecalis ATCC 51299 assessed as bacterial growth inhibition incubated for 24 hrs by CLSI protocol based broth microdilution method. It counts as functional.
Assay [11] concerns Enterococcus faecium. The assay is described as follows: Antibacterial activity against vancomycin-resistant Enterococcus faecium ATCC 51559 assessed as bacterial growth inhibition incubated for 24 hrs by CLSI protocol based broth microdilution method. The settings on record: ATCC 51559, 24 h.
Assay [12] relates to Enterococcus faecium. Put plainly: Antibacterial activity against vancomycin-susceptible Enterococcus faecium ATCC19434 assessed as bacterial growth inhibition incubated for 24 hrs by CLSI protocol based broth microdilution method. The settings on record: ATCC19434, 24 h.
Assay [13] concerns Staphylococcus aureus. Put plainly: Bactericidal activity against penicillin-resistant Staphylococcus aureus measured after 24 hrs by CLSI protocol based method. The format is functional. The procedure, abridged: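 MBC after broth microdilution. After 24 h, aliquots from clear wells were plated on tryptic soy agar and incubated aerobically 24 h at 37 °C. MBC was the lowest concentration giving no colonies.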

Assay [14] has as its system Bacillus subtilis. The assay is described as follows: Bactericidal activity against penicillin-susceptible Bacillus subtilis ATCC 9372 measured after 24 hrs by CLSI protocol based method. It counts as functional. The procedure, abridged: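 MBC followed on from the 24 h broth microdilution MIC plates. Aliquots from clear wells were spread on tryptic soy agar and incubated aerobically at 37 °C for 24 h. MBC was the minimum concentration giving no colonies.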

Converted amounts (≈) assume the structure as drawn.

In the case of `C[n+]1c2ccccc2c(-c2ccc(-c3ccccc3)cc2)c2ccccc21.[I-]`, the minimum inhibitory concentration (MIC) is 1 µg/mL with Bacillus subtilis [1]; 1 µg/mL in the assay with Bacillus pumilus; 0.125 µg/mL with Staphylococcus aureus [2]; 0.5 µg/mL with Streptococcus pyogenes [3]; 4 µg/mL in the assay with Enterococcus faecalis [4]; more than 64 µg/mL in the assay on Pseudomonas aeruginosa. In addition, the minimum inhibitory concentration (MIC) was 64 µg/mL in the assay on Escherichia coli; 16 µg/mL in the assay with Staphylococcus aureus [5]; 8 µg/mL with Staphylococcus aureus [6]; 0.25 µg/mL with Staphylococcus aureus [7]; 2 µg/mL in assay [8]; 1 µg/mL in the assay with Streptococcus pyogenes [9]. For the same molecule, the MIC amounted to 4 µg/mL in the assay with Enterococcus faecalis [10], 2 µg/mL in the assay with Enterococcus faecium [11] and 4 µg/mL with Enterococcus faecium [12].

For `CN[C@H](CC(C)C)C(=O)N[C@H]1C(=O)N[C@@H](CC(N)=O)C(=O)N[C@H]2C(=O)N[C@H]3C(=O)N[C@H](C(=O)N[C@H](C(=O)O)c4cc(O)cc(O)c4-c4cc3ccc4O)[C@H](O)c3ccc(c(Cl)c3)Oc3cc2cc(c3O[C@@H]2O[C@H](CO)[C@@H](O)[C@H](O)[C@H]2O[C@H]2C[C@](C)(N)[C@H](O)[C@H](C)O2)Oc2ccc(cc2Cl)[C@H]1O` [VANCOMYCIN], the minimum inhibitory concentration (MIC) in the assay on Bacillus subtilis [1] was 0.5 µg/mL (≈ 0.345 µM); in the assay on Bacillus pumilus, 2 µg/mL (≈ 1.38 µM); in the assay with Streptococcus pyogenes [3], 0.25 µg/mL (≈ 0.173 µM); in the assay on Pseudomonas aeruginosa, more than 64 µg/mL; with Escherichia coli, more than 64 µg/mL; in the assay with Streptococcus pyogenes [9], 1 µg/mL (≈ 0.69 µM). Moreover, the minimum inhibitory concentration (MIC) in the assay with Enterococcus faecium [12] is 2 µg/mL (≈ 1.38 µM).

Take `CC(=O)NC[C@H]1CN(c2ccc(N3CCOCC3)c(F)c2)C(=O)O1` [LINEZOLID]: the minimum inhibitory concentration (MIC) was 0.5 µg/mL (≈ 1.48 µM) with Bacillus subtilis [1]; 2 µg/mL (≈ 5.93 µM) with Bacillus pumilus; 1 µg/mL (≈ 2.96 µM) with Streptococcus pyogenes [3]; more than 64 µg/mL in the assay with Pseudomonas aeruginosa; more than 64 µg/mL in the assay with Escherichia coli; 4 µg/mL (≈ 11.9 µM) in assay [8]. Besides, the MIC in the assay on Streptococcus pyogenes [9] is 1 µg/mL (≈ 2.96 µM). Also, the MBC was determined as 16 µg/mL (≈ 47.4 µM) against Staphylococcus aureus [13] and 64 µg/mL (≈ 190 µM) in the assay with Bacillus subtilis [14].

As for `CCCCc1ccc(-c2c3ccccc3[n+](C)c3ccccc23)cc1.[I-]`, the minimum inhibitory concentration (MIC) in the assay on Bacillus subtilis [1] is 0.5 µg/mL; with Bacillus pumilus, 1 µg/mL; in the assay on Staphylococcus aureus [2] it was 0.03 µg/mL; in the assay on Streptococcus pyogenes [3], 1 µg/mL; in the assay on Enterococcus faecalis [4] it was 4 µg/mL; with Pseudomonas aeruginosa, more than 64 µg/mL. In addition, the MIC was 64 µg/mL in the assay on Escherichia coli; 2 µg/mL in the assay on Staphylococcus aureus [5]; 8 µg/mL with Staphylococcus aureus [6]; less than 0.125 µg/mL with Staphylococcus aureus [7]; 2 µg/mL in [8]; 2 µg/mL in the assay on Streptococcus pyogenes [9]. Moreover, the MIC stood at 4 µg/mL with Enterococcus faecalis [10], 2 µg/mL in the assay with Enterococcus faecium [11] and 4 µg/mL in the assay with Enterococcus faecium [12].

On to `C[n+]1c2ccccc2c(/C=C/c2ccc(Cl)cc2Cl)c2ccccc21.[I-]`, for which the MIC with Bacillus subtilis [1] is 0.5 µg/mL; in the assay on Bacillus pumilus, 2 µg/mL; in the assay with Staphylococcus aureus [2], 0.5 µg/mL; in the assay on Streptococcus pyogenes [3], 0.25 µg/mL; in the assay on Enterococcus faecalis [4], 2 µg/mL; in the assay with Pseudomonas aeruginosa it was more than 64 µg/mL. Also, the MIC with Escherichia coli is 32 µg/mL; in the assay on Staphylococcus aureus [5], 1 µg/mL; in the assay with Staphylococcus aureus [6], 2 µg/mL; with Staphylococcus aureus [7] it was 1 µg/mL; in assay [8], 2 µg/mL; with Streptococcus pyogenes [9], 0.5 µg/mL. For the same molecule, the MIC in the assay with Enterococcus faecalis [10] was 8 µg/mL; in the assay with Enterococcus faecium [11] it was 4 µg/mL; in the assay with Enterococcus faecium [12], 4 µg/mL.

Turning to `C[n+]1c2ccccc2c(C#Cc2ccc(-c3ccccc3)cc2)c2ccccc21.[I-]`, the MIC in the assay on Bacillus subtilis [1] is 8 µg/mL; with Bacillus pumilus, 8 µg/mL; with Staphylococcus aureus [2], 8 µg/mL; with Streptococcus pyogenes [3], 16 µg/mL; with Pseudomonas aeruginosa, more than 64 µg/mL; in the assay with Escherichia coli it was more than 64 µg/mL. The MIC with Staphylococcus aureus [5] was 16 µg/mL; in the assay on Staphylococcus aureus [6], 16 µg/mL; with Staphylococcus aureus [7], 16 µg/mL; in [8], 8 µg/mL; with Streptococcus pyogenes [9], 16 µg/mL; in the assay on Enterococcus faecalis [10] it was more than 64 µg/mL. The MIC in the assay on Enterococcus faecium [11] was more than 64 µg/mL.

Turning to `CCc1ccc(C#Cc2c3ccccc3[n+](C)c3ccccc23)cc1.[I-]`, the MIC was 2 µg/mL in the assay with Bacillus subtilis [1]; 2 µg/mL in the assay on Bacillus pumilus; 2 µg/mL in the assay on Staphylococcus aureus [2]; 4 µg/mL with Streptococcus pyogenes [3]; 2 µg/mL in the assay with Enterococcus faecalis [4]; more than 64 µg/mL with Pseudomonas aeruginosa. The MIC is more than 64 µg/mL in the assay with Escherichia coli; 2 µg/mL in the assay with Staphylococcus aureus [5]; 4 µg/mL with Staphylococcus aureus [6]; 2 µg/mL with Staphylococcus aureus [7]; 8 µg/mL in [8]; 4 µg/mL in the assay with Streptococcus pyogenes [9]. In addition, the MIC in the assay with Enterococcus faecalis [10] is 8 µg/mL; with Enterococcus faecium [11], 4 µg/mL; in the assay on Enterococcus faecium [12] it was 4 µg/mL.

With `C[n+]1c2ccccc2cc2ccccc21.[I-]`, the MIC in the assay on Bacillus subtilis [1], in the assay with Bacillus pumilus, in the assay with Staphylococcus aureus [2], with Streptococcus pyogenes [3], in the assay with Enterococcus faecalis [4] and in the assay on Pseudomonas aeruginosa was more than 64 µg/mL throughout. Further, the MIC (in the assay on Escherichia coli; with Staphylococcus aureus [5]; with Staphylococcus aureus [7]; in assay [8]; with Streptococcus pyogenes [9]; in the assay on Enterococcus faecalis [10]) was more than 64 µg/mL throughout. Moreover, the minimum inhibitory concentration (MIC) in the assay on Enterococcus faecium [11] and in the assay on Enterococcus faecium [12] was more than 64 µg/mL each time.

In the case of `COc1ccc2cc3[n+](cc2c1OC)CCc1cc2c(cc1-3)OCO2.[Cl-]` [BERBERINE CHLORIDE], the minimum inhibitory concentration (MIC) in the assay with Bacillus subtilis [1] was more than 64 µg/mL; in the assay on Bacillus pumilus it was more than 64 µg/mL; in the assay on Staphylococcus aureus [2] it was 64 µg/mL; with Streptococcus pyogenes [3] it was more than 64 µg/mL; in the assay on Enterococcus faecalis [4], more than 64 µg/mL; with Pseudomonas aeruginosa it was more than 64 µg/mL. For the same molecule, the minimal inhibitory concentration (MIC) in the assay with Escherichia coli was more than 64 µg/mL; in the assay with Staphylococcus aureus [5], more than 64 µg/mL; in the assay on Staphylococcus aureus [7], more than 64 µg/mL; in assay [8] it was more than 64 µg/mL; in the assay with Streptococcus pyogenes [9], 64 µg/mL; in the assay on Enterococcus faecalis [10], more than 64 µg/mL. Besides, the MIC in the assay with Enterococcus faecium [11] and with Enterococcus faecium [12] was more than 64 µg/mL in each case.

Consider `Cc1cccc(C#Cc2c3ccccc3[n+](C)c3ccccc23)c1.[I-]`, for which the minimum inhibitory concentration (MIC) in the assay with Bacillus subtilis [1] was 2 µg/mL; in the assay with Bacillus pumilus, 2 µg/mL; in the assay on Staphylococcus aureus [2] it was 2 µg/mL; in the assay with Streptococcus pyogenes [3] it was 4 µg/mL; in the assay with Enterococcus faecalis [4], 4 µg/mL; in the assay with Pseudomonas aeruginosa it was more than 64 µg/mL. Also, the MIC is more than 64 µg/mL in the assay on Escherichia coli; 2 µg/mL in the assay on Staphylococcus aureus [5]; 2 µg/mL in the assay with Staphylococcus aureus [6]; 2 µg/mL in the assay on Staphylococcus aureus [7]; 4 µg/mL in assay [8]; 4 µg/mL in the assay with Streptococcus pyogenes [9]. Further, the MIC in the assay on Enterococcus faecalis [10] came to 8 µg/mL; in the assay on Enterococcus faecium [11], 4 µg/mL; with Enterococcus faecium [12] it was 8 µg/mL.
